ChEMBL document CHEMBL2434837, “Anticancer evaluation of some newly synthesized N-nicotinonitrile derivative” (Eur J Med Chem, 2013)
In brackets after ≈: the same amount, converted by molar mass. Activity calls are given as the source filed them. The calls are words filed in the database; no cut-off is given here.

Legend:
[1] = tested on: A549; assay: Inhibition of uPA protein expression in human A549 cells at 0.1 time compound IC50 after 48 hrs by ELISA; type: functional
Procedure, shortened: (§1)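 Cells exposed 48 h to compound. Culture medium collected and spun at 2000 xg for 10 min to remove debris. Sandwich ELISA for human uPA: sample 2 h, biotinylated anti-uPA 1 h at 25 °C, streptavidin-peroxidase 30 min, chromogen, then stop solution, absorbance read at 450 nm. uPA level expressed as percent change relative to DMSO-treated control cells.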

[2] = tested on: HepG2; assay: Cytotoxicity against human HepG2 cells after 48 hrs by SRB assay; type: functional, cell-based
Procedure, shortened: (§2)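 Cells from ATCC, kept in DMEM with 10% heat-inactivated fetal calf serum, penicillin and streptomycin at 37 °C, 5% CO2. Seeded at 10^4 cells/well and left 24 h to attach. Compounds in DMSO (1 mg/ml stock) added at several concentrations, triplicate wells per dose, 48 h exposure. Then fixed, stained 30 min with 0.4% SRB in 1% acetic acid, and dye recovered in Tris-EDTA for absorbance. IC50 derived from surviving fraction versus concentration.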

[3] = tested on: MCF7; assay: Cytotoxicity against human MCF7 cells after 48 hrs by SRB assay; type: functional, cell-based; procedure, shortened: as §2
[4] = tested on: A549; assay: Cytotoxicity against human A549 cells after 48 hrs by SRB assay; type: functional, cell-based; procedure, shortened: as §2
[5] = tested on: HepG2; assay: Inhibition of uPA protein expression in human HepG2 cells at 0.1 time compound IC50 after 48 hrs by ELISA; type: functional; procedure, shortened: as §1
[6] = tested on: MCF7; assay: Inhibition of uPA protein expression in human MCF7 cells at 0.1 time compound IC50 after 48 hrs by ELISA; type: functional; procedure, shortened: as §1
[7] = Homo sapiens, HepG2, 48 h, read-out: IC50
[8] = Homo sapiens, MCF7, 48 h, read-out: IC50

Row | Structure (SMILES) | inhibition [1] | IC50 [2, 7] | IC50 [3, 8] | IC50 ([4]; a549) | inhibition (INH) [5] | inhibition (INH) [6] | IC50 ([2]; hepg2) | IC50 ([3]; mcf7) | inhibition [5] | inhibition [6] | inhibition (INH) [1] | IC50 ([4]; Homo sapiens, A549, 48 h, read-out: IC50)
1 | N#Cc1c(-c2ccc(Cl)cc2)cc(-c2ccc(Cl)cc2)n(Cc2ccccc2)c1=O | inactive | 4.2 µg/mL (≈ 9.74 µM) | 3.65 µg/mL (≈ 8.46 µM) | Not Active | 83% | 86% |  |  |  |  |  | 
2 | N#Cc1c(-c2ccc(Cl)cc2)cc(-c2ccc(Cl)cc2)[nH]c1=O | inactive |  |  | Not Active |  |  | Not Active | Not Active | inactive | inactive |  | 
3 | N#CCn1c(-c2ccc(Cl)cc2)cc(-c2ccc(Cl)cc2)c(C#N)c1=O | inactive |  |  | Not Active |  |  | Not Active | Not Active | inactive | inactive |  | 
4 | COc1cccc2c1C(=O)c1c(O)c3c(c(O)c1C2=O)C[C@@](O)(C(=O)CO)C[C@@H]3O[C@H]1C[C@H](N)[C@H](O)[C@H](C)O1 [DOXORUBICIN] |  | 3.9 µg/mL (≈ 7.18 µM) |  |  | 88% | 91% |  |  |  |  | 82% | 4.11 µg/mL (≈ 7.56 µM)
5 | C=CCn1c(-c2ccc(Cl)cc2)cc(-c2ccc(Cl)cc2)c(C#N)c1=O | inactive | 20 µg/mL (≈ 52.5 µM) | 19 µg/mL (≈ 49.8 µM) | Not Active | 5% | 3% |  |  |  |  |  | 
6 | N#Cc1c(-c2ccc(Cl)cc2)cc(-c2ccc(Cl)cc2)n(C(=O)c2ccccc2)c1=O | inactive | 3.75 µg/mL (≈ 8.42 µM) | 2.6 µg/mL (≈ 5.84 µM) | Not Active | 87% | 90% |  |  |  |  |  | 
7 | N#Cc1c(-c2ccc(Cl)cc2)cc(-c2ccc(Cl)cc2)n([C@@H]2O[C@H](COC(=O)c3ccccc3)[C@@H](OC(=O)c3ccccc3)[C@H]2OC(=O)c2ccccc2)c1=O | inactive | 8 µg/mL (≈ 10.2 µM) | 5.9 µg/mL (≈ 7.51 µM) | Not Active | 60% | 66% |  |  |  |  |  | 
8 | N#Cc1c(-c2ccc(Cl)cc2)cc(-c2ccc(Cl)cc2)n([C@@H]2O[C@H](CO)[C@@H](O)[C@H]2O)c1=O | inactive | 6.9 µg/mL (≈ 14.6 µM) | 5.7 µg/mL (≈ 12 µM) | Not Active | 56% | 60% |  |  |  |  |  | 
9 | N#Cc1c(-c2ccc(Cl)cc2)cc(-c2ccc(Cl)cc2)n(CC(O)CCl)c1=O (stereo not drawn) | inactive | 4.8 µg/mL (≈ 11.1 µM) | 4.6 µg/mL (≈ 10.6 µM) | Not Active | 67% | 82% |  |  |  |  |  | 
10 | N#Cc1c(-c2ccc(Cl)cc2)cc(-c2ccc(Cl)cc2)n([C@@H]2O[C@H](CO)[C@@H](O)[C@H](O)[C@H]2O)c1=O | inactive | 16.1 µg/mL (≈ 32 µM) | 14.2 µg/mL (≈ 28.2 µM) | Not Active | 6% | 9% |  |  |  |  |  | 
11 | N#Cc1c(-c2ccc(Cl)cc2)cc(-c2ccc(Cl)cc2)n(CC2CO2)c1=O (stereo not drawn) | inactive | 6.2 µg/mL (≈ 15.6 µM) | 5 µg/mL (≈ 12.6 µM) | Not Active | 63% | 77% |  |  |  |  |  | 
12 | CCn1c(-c2ccc(Cl)cc2)cc(-c2ccc(Cl)cc2)c(C#N)c1=O | inactive | 22.3 µg/mL (≈ 60.4 µM) | 19.7 µg/mL (≈ 53.4 µM) | Not Active | 2% | 3% |  |  |  |  |  | 
13 | CC(=O)OC[C@H]1O[C@@H](n2c(-c3ccc(Cl)cc3)cc(-c3ccc(Cl)cc3)c(C#N)c2=O)[C@H](OC(C)=O)[C@@H](OC(C)=O)[C@@H]1OC(C)=O | inactive | 7.25 µg/mL (≈ 10.8 µM) | 6.3 µg/mL (≈ 9.38 µM) | Not Active | 48% | 54% |  |  |  |  |  | 
14 | C#CCn1c(-c2ccc(Cl)cc2)cc(-c2ccc(Cl)cc2)c(C#N)c1=O | inactive | 18.3 µg/mL (≈ 48.3 µM) | 16.7 µg/mL (≈ 44 µM) | Not Active | 5% | 7% |  |  |  |  |  | 
